DNMT1 inh – human DNMT1 methyltransferase inhibitors, primary screen, biochemical, molecular beacon, fluorescence, HinP1I cleavage, uHTS; DNA (cytosine-5)-methyltransferase 1 (Homo sapiens), P26358; inhibition (reported as % activation of signal), % at 10 µM; 360,000 compounds, 0.83% hits; in the data active = inhibition above about 50%
GRK2 inh – compounds blocking aptamer binding on GRK2 – biochemical, human GRK2, bead flow cytometry, HTS, primary screen. FAM-aptamer displacement from GRK2. inhibition of aptamer binding, % at 10 µM. 330,000 compounds, 0.59% hits. AID 488847, 2010;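 active = inhibition of aptamer binding above 40%, roughly 3 SD of noise, on plates passing a quality check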;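 note: median bead fluorescence of bound FAM aptamer so fluorescent compounds give negative values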
LMPTP block – LMPTP phosphatase inhibitors, primary screen, biochemical, fluorescence intensity, uHTS. Low molecular weight phosphotyrosine protein phosphatase (Homo sapiens), P24666. recombinant LMPTP-A, OMFP fluorogenic substrate. AID 651560, 2012. 360,000 compounds, 0.22% hits. inhibition, % at 20 µM;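 active = compounds that cut the enzyme signal by at least half of the control window in the single-dose screen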
Target sequence (P24666 whole entry, looked up): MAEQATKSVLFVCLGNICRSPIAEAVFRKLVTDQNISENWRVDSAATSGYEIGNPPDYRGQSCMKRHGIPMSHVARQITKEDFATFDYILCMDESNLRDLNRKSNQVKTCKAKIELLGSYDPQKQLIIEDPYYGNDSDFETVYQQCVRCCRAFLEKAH
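Material: LMPTP-A; amount: 0.625 nM enzyme; doses: single 20 µM dose; times: reaction 50 min, room temperature, dark; technique: fluorescence intensity of OMFP turnover product; benchmarks: no-enzyme and uninhibited controls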
Scp-1 inhibitor – Scp-1 phosphatase inhibitors, primary screen, biochemical, colorimetric, uHTS | Carboxy-terminal domain RNA polymerase II polypeptide A small phosphatase 1 (Homo … | 340,000 compounds, 0.88% hits | inhibition, % at 20 µM | Recombinant Scp1, phosphopeptide, malachite green phosphate absorbance;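 active = inhibition above about 50% at 20 µM, limit read from the data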
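Times: enzyme reaction 45 min at room temperature, colour 5 min, stabilisation 30 min. Material: SCP-1 catalytic fragment, aa 76-261. Medium: Acidic Tris acetate buffer with magnesium and detergent. Signal: colorimetric free-phosphate detection, absorbance 630 nm. Read-out basis: % inhibition of SCP-1 phosphate liberation. Reagent: Phosphorylated 17-residue peptide substrate.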
SUMO1-SIM PPI – modulators of SUMO1 protein-protein interactions, primary screen, biochemical, uHTS | Small ubiquitin-related modifier 1 (Homo sapiens), P63165 | SUMO1 binding to a labelled peptide, TR-FRET, 1 h | inhibition, % at 20 µM | 360,000 compounds, 0.33% hits; in the data active = inhibition above about 37%
STEP inh – STEP phosphatase inhibitors, primary screen, biochemical, fluorescence intensity, uHTS; Tyrosine-protein phosphatase non-receptor type 5 (Homo sapiens), P54829; recombinant STEP, OMFP fluorogenic substrate; inhibition, % at 20 µM; 360,000 compounds, 0.25% hits;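 active = inhibition at 20 µM, scaled per plate between control wells, above about 37%, limit read from the data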
Target sequence (P54829 whole entry, looked up): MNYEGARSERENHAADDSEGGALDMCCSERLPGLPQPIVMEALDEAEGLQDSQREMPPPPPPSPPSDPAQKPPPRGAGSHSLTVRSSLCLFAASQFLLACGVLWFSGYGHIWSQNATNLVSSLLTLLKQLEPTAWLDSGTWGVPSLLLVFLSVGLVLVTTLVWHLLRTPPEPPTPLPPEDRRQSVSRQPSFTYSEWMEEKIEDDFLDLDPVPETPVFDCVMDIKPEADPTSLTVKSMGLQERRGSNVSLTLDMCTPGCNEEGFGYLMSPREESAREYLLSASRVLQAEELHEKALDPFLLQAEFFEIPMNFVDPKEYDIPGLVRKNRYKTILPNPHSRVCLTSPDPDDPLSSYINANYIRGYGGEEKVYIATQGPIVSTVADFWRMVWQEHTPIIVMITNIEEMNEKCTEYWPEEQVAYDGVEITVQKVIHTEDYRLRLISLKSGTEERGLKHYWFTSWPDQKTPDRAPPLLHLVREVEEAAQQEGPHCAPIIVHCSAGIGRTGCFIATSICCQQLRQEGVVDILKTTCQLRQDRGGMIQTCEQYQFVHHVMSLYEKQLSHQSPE
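Assay system: isolated STEP enzyme. Buffer or medium: pH 6.0 Bis-Tris with DTT and Tween 20. Also added: fluorogenic phosphatase substrate OMFP at 25 µM final. Dosing: 20 µM, 1% DMSO. Timing: 20 min reaction, room temperature, in the dark. Measured by: fluorescence intensity, excitation 480 nm, emission 540 nm. Evaluation: normalized % inhibition.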
Scp-1 conf – Scp-1 phosphatase inhibitors, retest, confirmation, biochemical, colorimetric, single concentration; recombinant SCP-1 catalytic domain, phosphate release, malachite green absorbance; inhibition, % at 20 µM; 2,500 compounds, 61% hits; shares compounds with Scp-1 inhibitor
MG interference – colorimetric readout interference by compounds, confirmation, artefact control for Scp-1 inhibitor project, biochemical, single concentration; Colorimetric interference counterscreen, malachite green absorbance 630 nm; shares compounds with Scp-1 inhibitor; AID 540313, 2011; 2,500 tested, under 10 active; apparent inhibition (interference), % at 20 µM;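 note: compounds added after enzyme reaction finished so only phosphate colour detection is probed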
Scp1 DSF – Scp-1 binding by thermal shift, confirmation, orthogonal assay for Scp-1 inhibitor project, biophysical, differential scanning fluorimetry | AID 540329, 2011 | Recombinant SCP1, Sypro Orange thermal shift Tm | 1,500 compounds, 25% hits | shares compounds with Scp-1 inhibitor | thermal shift relative to vanadate control, % at 40 µM;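 active = substances whose mean melting-temperature shift, as a percentage of the reference inhibitor's shift, reaches about 5.3%, limit read from the data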
DNMT1 interf DR – spectral interference with molecular beacon fluorescence, dose response, artefact control for DNMT1 inhibitor project, biochemical, fluorescent molecular beacon. 200 tested, under 10 active. IC50, µM. shares compounds with DNMT1 inh. spectral interference counter-screen. AID 602382, 2012; call rule not given here
DNMT1 confirm – DNMT1 methyltransferase inhibitor retest, confirmation, biochemical, molecular beacon, fluorescence, single concentration. shares compounds with DNMT1 inh. 2,300 compounds, 8% hits. AID 602385, 2012. inhibition, % at 10 µM. DNMT1 molecular beacon HinP1I cleavage;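 active = average inhibition of at least 30% in the single-concentration confirmation test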
DNMT1 interf – shows spectral interference in the DNMT1 beacon assay; shares compounds with DNMT1 inh; DNMT1 molecular beacon spectral interference counterscreen, fluorescence 485/520; activation (fluorescence interference), % at 10 µM; 2,300 compounds, 1% hits; AID 602387;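 active = activation of at least 30% at 10 µM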;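 note: DNMT1 catalytic domain with a HinP1I cleavage step and a FAM/dabcyl DNA beacon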
Hits are given with their value; – = inactive; · = not tested or not shown. Shown are actives, neighbours in structure and some others; about 2.1% of the full set was active somewhere.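 Rule for the calls, unless noted: active = inhibition of at least 30% at 20 µM; inactive = the rest.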

SMILES	DNMT1 inh	GRK2 inh	LMPTP block	Scp-1 inhibitor	SUMO1-SIM PPI	STEP inh	Scp-1 conf	MG interference	Scp1 DSF	DNMT1 confirm	DNMT1 interf	others
COc1ccc(-c2cc(C(=O)NCc3ccc(C(F)(F)F)cc3)[nH]n2)c(C)c1	–	·	–	·	–	–	·	·	·	·	·
Cc1ccoc1C(=O)NCc1occc1C(=O)O	57	–	–	50	–	–	34	–	–	–	–
O=C(N/N=C\C=C\c1ccco1)c1cc(-c2ccc3ccccc3c2)n[nH]1	68	–	–	70	–	–	42	–	13	–	–
CC1=NN(c2ccc(Cl)c(C(=O)O)c2)C(=O)C1	68	–	–	75	41	–	53	–	9.5	–	–
COCCn1c(SCC(=O)Nc2ccc3c(c2)OCCO3)nc2ccccc2c1=O	–	·	–	·	–	–	·	·	·	·	·
Cc1ccccc1-c1cc2nc(Oc3cccc(F)c3)n(C)c(=O)c2s1	–	·	–	·	–	–	·	·	·	·	·
COc1ccc2c(c1)[nH]c(=O)c1sc3ccccc3c12	–	–	–	–	–	–	·	·	·	·	·
Cc1ncc([N+](=O)[O-])n1CCOC(=O)c1cc(Cl)cc(Cl)c1N	60	–	–	62	–	–	68	–	12	–	–
COc1ccccc1CCC(=O)N(C)C1CCCN(Cc2ccccc2F)C1 (stereo not drawn)	–	–	–	–	–	–	·	·	·	·	·
O=C(NCC(O)c1ccccc1)c1ccc(Cl)c(S(=O)(=O)N2CCCCC2)c1 (stereo not drawn)	–	–	–	–	–	–	·	·	·	·	·
CC(C)OC(=O)N(C)C[C@@H]1OCc2cn(nn2)CCCC(=O)N([C@@H](C)CO)C[C@H]1C	–	·	–	·	–	–	·	·	·	·	·
COc1ccc(OC)c(CN2CCN(c3ccc(S(=O)(=O)N4CCCC4)cn3)CC2)c1	–	–	–	–	–	–	·	·	·	·	·
O=C(NCCC1=CCCCC1)C1CCN(S(=O)(=O)c2ccccc2C(F)(F)F)CC1	–	–	–	–	–	–	·	·	·	·	·
C=CCn1c(SCC(=O)NCCCC)nc2scc(-c3ccco3)c2c1=O	100	–	–	73	–	–	69	–	–	–	–
Cc1cc(C)c(NC(=O)CCCCCNC2CCCCC2)c(C)c1	–	–	–	–	–	–	·	·	·	·	·
CCOc1cc(N2CCOCC2)c(OCC)cc1NS(=O)(=O)c1cc(NC(C)=O)ccc1OC	–	–	–	–	–	–	·	·	·	·	·
CC(=O)c1ccc(NC(=O)c2cn(-c3ccccc3)nc2-c2ccncc2)cc1	–	–	–	–	–	–	·	·	·	·	·
COc1cccc(C(=O)NC(=S)Nn2cnnc2)c1OC	–	–	–	–	–	–	·	·	·	·	·
O=C(COC(=O)c1cncc(Br)c1)NCc1ccc(F)cc1	–	–	–	–	–	–	·	·	·	·	·
COc1ccc(OC)c(NC(=O)COC(=O)c2cc3c(s2)CCC3)c1	89	42	–	79	–	–	53	–	–	–	–
Cn1cnnc1SCC(=O)Nc1sc2c(c1C(N)=O)CCC2	85	–	–	65	43	–	73	–	13	–	–
Cc1ccc(OCC(=O)Nc2ccc3oc(=O)ccc3c2)c(C)c1	–	–	–	–	–	–	·	·	·	·	·
CN(CC(=O)Nc1ccc(F)cc1)C(=O)c1cc(-c2ccco2)nc2ccccc12	84	–	–	70	–	–	62	–	8.9	–	–
CCOC(=O)C1=C(COC(=O)/C=C/c2ccco2)NC(=O)NC1C (stereo not drawn)	72	–	–	66	–	–	55	–	–	–	–
CSC1=N/C(=C\c2ccc(Br)o2)C(=O)S1	101	–	–	84	–	–	53	–	–	–	–
SMILES	DNMT1 inh	GRK2 inh	LMPTP block	Scp-1 inhibitor	SUMO1-SIM PPI	STEP inh	Scp-1 conf	MG interference	Scp1 DSF	DNMT1 confirm	DNMT1 interf	others
Cc1ccc(-n2nc(-c3ccco3)cc2C(=O)O)cc1	156	–	–	66	–	–	58	–	7.0	–	–
O=C(COC(=O)Cc1ccsc1)NCc1ccc(Cl)cc1	–	–	–	–	–	–	·	·	·	·	·
Cc1cccc(NC(=O)Cn2c(O)c(N=NC(=O)c3ccccc3O)c3ccccc32)c1	88	–	–	88	–	–	86	–	–	–	–
Cc1cc(/C=C(/C#N)c2nc3ccccc3[nH]2)c(C)n1-c1cc(C(=O)O)cc(C(=O)O)c1	77	·	–	59	–	–	53	–	–	–	–
CCc1ccc(-n2cccc2/C=C2/C(=N)N3C(=NC2=O)SN=C3S(C)(=O)=O)cc1	–	–	–	–	–	–	·	·	·	·	·
CCCCOc1ccc(C(=O)NCC(=O)N(C)Cc2nc3ccccc3c(=O)[nH]2)cc1	–	–	–	–	–	–	·	·	·	·	·
CCCC(=O)Nc1cc2c3c(c1)C(C)C(=O)N3CCC2 (stereo not drawn)	–	–	–	–	–	–	·	·	·	·	·
O=C(O)c1cc(-c2ccco2)nc2cc3ccccc3cc12	76	–	–	91	38	–	34	–	–	–	–
